The source of these data is ChEMBL document CHEMBL4007505 (J Med Chem, 2017).

Test [1] has as its target T1, Sodium-dependent noradrenaline transporter (Homo sapiens, UniProt P23975). In words: Enhancing of [3H]mazindol binding to recombinant human NET expressed in HEK293 cell membranes preincubated for 10 mins followed by radioligand addition measured after 90 mins by micro beta scintillation counting analysis.
For test [2], the target named is T2, Sodium-dependent dopamine transporter (Homo sapiens, UniProt Q01959). Nature of the test: Enhancing of [125I]RTI-55 binding to recombinant human DAT expressed in HEK293 cell membranes preincubated for 10 mins followed by radioligand addition measured after 90 mins by micro beta scintillation counting analysis. Details: concentration or dose not given beside the values. Particulars: for pEC50: read-out: EC50. The method, boiled down:
(§1)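 Membranes of HEK-293 cells stably expressing hDAT, hNET or hSERT. […] Compound preincubated 10 min at room temperature, then [125I]23 (40-80 pM final) or [3H]26 (1-3 nM for DAT and NET, 10-13 nM for SERT) added. Incubated 90 min at room temperature in the dark, then filtered. EC50 or Ki; mean ± SEM.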

Test [3] deals with T1, Sodium-dependent noradrenaline transporter. Nature of the test: Inhibition of recombinant human NET expressed in HEK293 […] assessed as reduction in [3H]-norepinephrine uptake incubated for 22 mins by micro beta scintillation counting analysis.
Test [4] addresses T3, Sodium-dependent serotonin transporter (Homo sapiens, UniProt P31645). Nature of the test: Inhibition of recombinant human SERT expressed in HEK293 cell […] as reduction in [3H]5-HT uptake incubated for 22 mins by micro beta scintillation counting analysis.
Target sequence in this assay (P31645 whole entry): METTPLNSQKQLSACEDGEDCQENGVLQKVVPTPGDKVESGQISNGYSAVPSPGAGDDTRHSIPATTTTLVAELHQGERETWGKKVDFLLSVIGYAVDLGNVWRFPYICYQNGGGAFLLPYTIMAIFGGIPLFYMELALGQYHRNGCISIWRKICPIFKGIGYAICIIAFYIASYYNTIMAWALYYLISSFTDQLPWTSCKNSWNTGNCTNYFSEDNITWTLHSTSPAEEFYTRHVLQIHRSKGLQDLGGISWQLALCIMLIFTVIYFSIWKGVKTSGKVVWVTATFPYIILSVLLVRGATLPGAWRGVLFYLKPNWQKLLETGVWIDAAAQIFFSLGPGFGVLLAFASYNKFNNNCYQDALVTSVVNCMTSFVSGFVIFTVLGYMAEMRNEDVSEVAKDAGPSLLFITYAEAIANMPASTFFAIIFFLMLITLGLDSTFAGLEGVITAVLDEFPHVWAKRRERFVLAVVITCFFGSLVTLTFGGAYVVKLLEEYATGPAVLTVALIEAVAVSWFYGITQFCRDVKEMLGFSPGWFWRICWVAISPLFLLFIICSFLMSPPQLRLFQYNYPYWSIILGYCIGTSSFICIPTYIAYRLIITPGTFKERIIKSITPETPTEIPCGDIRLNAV
For test [5], the target named is T2, Sodium-dependent dopamine transporter. In words: Inhibition of recombinant human DAT expressed in HEK293 cell […] as reduction in [3H]-DA uptake incubated for 22 mins by micro beta scintillation counting analysis.
Test [6] concerns the target T3, Sodium-dependent serotonin transporter. Nature of the test: Enhancing of [125I]RTI-55 binding to recombinant human SERT expressed in HEK293 cell membranes preincubated for 10 mins followed by radioligand addition measured after 90 mins by micro beta scintillation counting analysis. Particulars: for pEC50: read-out: EC50.
Test [7] concerns the target T2, Sodium-dependent dopamine transporter. Nature of the test: Enhancing of [3H]mazindol binding to recombinant human DAT expressed in HEK293 cell membranes preincubated for 10 mins followed by radioligand addition measured after 90 mins by micro beta scintillation counting analysis. Further details: concentration or dose not given beside the values. Particulars: for pEC50: read-out: EC50. Put shortly: as §1

Test [8] concerns the target T4, Sodium-dependent dopamine transporter (Mus musculus, UniProt Q61327). Nature of the test: (§2) Enhancing of [125I]RTI-55 binding to mouse DAT expressed in HEK293 cells preincubated for 10 mins followed by radioligand addition measured after 90 mins by micro beta scintillation counting analysis. The format is cell-based. Put shortly: (§3)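 Membranes preincubated 10 min at room temperature with compound in Krebs-HEPES buffer pH 7.4, then [125I]23 at fixed 45-50 pM for 90 min in the dark, filtered. […] EC50 and % control binding; mean ± SEM.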

Test [9] addresses Sodium-dependent dopamine transporter (Mus musculus) (UniProt Q61327). The description is as §2. The format is cell-based. Put shortly: as §3
The target of test [10] is T3, Sodium-dependent serotonin transporter. Nature of the test: Enhancing of [3H]mazindol binding to recombinant human SERT expressed in HEK293 cell membranes preincubated for 10 mins followed by radioligand addition measured after 90 mins by micro beta scintillation counting analysis.
Test [11] concerns the target T4, Sodium-dependent dopamine transporter. Nature of the test: Inhibition of mouse DAT expressed in HEK293 cells assessed as reduction in [3H]-DA uptake. The format is cell-based.
The target in test [12] is T1, Sodium-dependent noradrenaline transporter. Nature of the test: Enhancing of [125I]RTI-55 binding to recombinant human NET expressed in HEK293 cell membranes preincubated for 10 mins followed by radioligand addition measured after 90 mins by micro beta scintillation counting analysis. Further details: concentration or dose not given beside the values. Particulars: for pEC50: read-out: EC50.

The target in test [13] is T5, Adenosine receptor A3 (Mus musculus) (UniProt Q61618).
T5 sequence (whole entry): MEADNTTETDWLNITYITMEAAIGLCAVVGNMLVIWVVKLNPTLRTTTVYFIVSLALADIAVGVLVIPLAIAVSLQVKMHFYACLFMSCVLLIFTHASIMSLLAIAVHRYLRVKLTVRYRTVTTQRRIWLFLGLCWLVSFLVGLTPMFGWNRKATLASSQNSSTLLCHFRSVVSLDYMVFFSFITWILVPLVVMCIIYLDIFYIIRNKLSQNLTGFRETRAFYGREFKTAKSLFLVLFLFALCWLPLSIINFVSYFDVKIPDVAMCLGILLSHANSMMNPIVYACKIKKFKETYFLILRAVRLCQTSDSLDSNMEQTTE
Nature of the test: Displacement of [125I]N6-(4-amino-3-iodobenzyl)adenosine-5'-N-methyluronamide from mouse A3AR expressed in HEK293T cells at 10 uM pre-incubated for 10 mins before radioligand addition and measured 90 mins after radioligand addition by micro beta scintillation counting analysis relative to control. The test is classed as cell-based. (In general: In a radioligand displacement assay an active substance lowers the binding of a labelled ligand.)

Test [14] concerns the target Adenosine receptor A3 (Homo sapiens) (UniProt P0DMS8). Nature of the test: Agonist activity at human A3AR assessed as inhibition of cAMP formation at 10 uM relative to adenosine-5'-Nethyluronamide.
Test [15] deals with T2, Sodium-dependent dopamine transporter. Nature of the test: Enhancing of [3H]WIN35,428 binding to recombinant human DAT expressed in HEK293 cell membranes at 10 uM pre-incubated for 10 mins before radioligand addition and measured 90 mins after radioligand addition by micro beta scintillation counting analysis relative to control.
Test [16] has the same target. In words: Inhibition of [3H]WIN35,428 binding to recombinant human DAT expressed in HEK293 cell membranes at 10 uM pre-incubated for 10 mins before radioligand addition and measured 90 mins after radioligand addition by micro beta scintillation counting analysis relative to control.
Another test concerns the target T6, Adenosine receptor A3 (Homo sapiens, UniProt P0DMS8).
T6 sequence (P0DMS8 whole entry): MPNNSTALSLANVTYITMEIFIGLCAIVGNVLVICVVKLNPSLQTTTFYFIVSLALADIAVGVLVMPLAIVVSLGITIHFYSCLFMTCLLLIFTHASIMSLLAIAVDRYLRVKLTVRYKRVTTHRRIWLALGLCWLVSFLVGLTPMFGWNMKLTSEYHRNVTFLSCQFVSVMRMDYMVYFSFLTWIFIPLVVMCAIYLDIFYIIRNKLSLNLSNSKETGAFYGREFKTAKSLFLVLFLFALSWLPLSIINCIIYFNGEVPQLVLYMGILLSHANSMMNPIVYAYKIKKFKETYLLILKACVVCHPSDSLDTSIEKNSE
Nature of the test: Displacement of [125I]N6-(4-amino-3-iodobenzyl)adenosine-5'-N-methyluronamide from human A3AR expressed in HEK293T cells pre-incubated for 10 mins before radioligand addition and measured 90 mins after radioligand addition by micro beta scintillation counting analysis relative to control. The test is classed as cell-based, HEK-293T.

Structures are written as SMILES. pEC50, pIC50, pKi: −log10 of the molar value. Active and inactive are the calls of the source. The calls are words filed in the database; no cut-off is given here.

In general, pEC50 refers to the negative decadic logarithm of the EC50, by convention in mol/L. As a reminder, the pIC50 is −log10 of the IC50, conventionally taken in molar units. For orientation: Emax means the maximal effect, on the per cent scale that the assay sets. Usually inhibition stands for the change of the read-out against control, counted positive when it falls. As usually defined, the pKi is the negative decadic logarithm of the Ki, by convention in mol/L.

T4 sequence (Q61327 whole entry): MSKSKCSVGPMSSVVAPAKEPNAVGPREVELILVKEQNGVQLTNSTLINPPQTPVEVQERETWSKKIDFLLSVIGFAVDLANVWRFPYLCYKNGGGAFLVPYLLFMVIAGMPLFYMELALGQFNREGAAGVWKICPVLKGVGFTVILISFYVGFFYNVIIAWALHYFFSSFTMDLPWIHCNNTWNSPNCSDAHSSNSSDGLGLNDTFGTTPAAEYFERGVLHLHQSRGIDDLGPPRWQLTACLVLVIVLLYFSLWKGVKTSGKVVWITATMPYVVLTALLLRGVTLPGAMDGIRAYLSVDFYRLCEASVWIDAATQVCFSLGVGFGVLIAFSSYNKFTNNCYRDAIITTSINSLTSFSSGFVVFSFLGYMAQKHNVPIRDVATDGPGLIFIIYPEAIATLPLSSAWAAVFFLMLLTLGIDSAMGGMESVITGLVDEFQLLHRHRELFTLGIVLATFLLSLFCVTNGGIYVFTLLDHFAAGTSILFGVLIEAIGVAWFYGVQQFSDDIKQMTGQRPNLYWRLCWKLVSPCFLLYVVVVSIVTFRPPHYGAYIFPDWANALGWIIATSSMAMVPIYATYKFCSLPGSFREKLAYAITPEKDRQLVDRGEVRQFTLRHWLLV
Sodium-dependent dopamine transporter (Mus musculus), sequence (Q61327 whole entry): as above
T1 sequence (P23975 whole entry): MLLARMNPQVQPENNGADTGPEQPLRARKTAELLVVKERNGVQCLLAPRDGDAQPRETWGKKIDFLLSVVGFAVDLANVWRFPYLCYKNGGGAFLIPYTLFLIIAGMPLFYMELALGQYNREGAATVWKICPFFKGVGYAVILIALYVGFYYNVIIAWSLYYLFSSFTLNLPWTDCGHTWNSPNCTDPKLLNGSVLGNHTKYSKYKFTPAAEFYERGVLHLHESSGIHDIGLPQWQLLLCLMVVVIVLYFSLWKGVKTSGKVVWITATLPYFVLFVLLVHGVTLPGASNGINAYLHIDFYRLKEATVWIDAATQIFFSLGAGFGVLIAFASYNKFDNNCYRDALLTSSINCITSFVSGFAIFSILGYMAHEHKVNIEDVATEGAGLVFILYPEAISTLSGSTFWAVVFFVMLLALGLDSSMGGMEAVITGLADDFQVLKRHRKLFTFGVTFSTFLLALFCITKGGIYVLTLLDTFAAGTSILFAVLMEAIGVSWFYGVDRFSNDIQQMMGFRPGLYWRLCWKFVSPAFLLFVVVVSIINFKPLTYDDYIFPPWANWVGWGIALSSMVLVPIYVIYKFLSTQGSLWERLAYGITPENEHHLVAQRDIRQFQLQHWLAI
T2 sequence (Q01959 whole entry): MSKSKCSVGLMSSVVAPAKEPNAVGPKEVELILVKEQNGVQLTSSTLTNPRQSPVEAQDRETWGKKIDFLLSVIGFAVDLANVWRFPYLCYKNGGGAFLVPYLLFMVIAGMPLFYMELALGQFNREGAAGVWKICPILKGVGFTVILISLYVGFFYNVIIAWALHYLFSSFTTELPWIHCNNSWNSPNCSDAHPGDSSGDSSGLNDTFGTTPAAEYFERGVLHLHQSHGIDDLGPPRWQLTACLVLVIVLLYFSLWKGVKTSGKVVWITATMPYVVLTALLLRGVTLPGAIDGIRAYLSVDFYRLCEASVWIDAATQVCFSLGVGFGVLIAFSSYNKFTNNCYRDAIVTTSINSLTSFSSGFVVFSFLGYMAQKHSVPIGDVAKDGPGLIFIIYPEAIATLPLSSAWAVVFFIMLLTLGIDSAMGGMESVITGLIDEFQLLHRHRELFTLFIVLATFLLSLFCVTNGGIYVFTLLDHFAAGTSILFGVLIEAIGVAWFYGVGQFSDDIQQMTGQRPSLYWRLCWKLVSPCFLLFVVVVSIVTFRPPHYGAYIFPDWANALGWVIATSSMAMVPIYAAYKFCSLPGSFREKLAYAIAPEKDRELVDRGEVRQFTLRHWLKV

As for `CNC(=O)[C@@]12C[C@@H]1[C@@H](n1cnc3c(NC)nc(C#Cc4ccc(Cl)s4)nc31)[C@H](O)[C@@H]2O`, the outcome in [1], in test [6] and in test [10] was inactive. Also, the Activity in test [2] was 550%; in [7] it was 403%; in test [12], 386%. Moreover, the negative logarithm of the EC50 (pEC50) was 7.45 in test [2]; < 5.00 in test [6]; 6.88 in test [7]; 5.65 in test [8]; < 5.00 in [10]; 5.93 in [12]. The pIC50 in test [3] was < 5.00; in test [4] it was < 5.00; in [5], 6.60; in [11], 5.64. In test [9], the Emax was found to be 1150%.
`CNC(=O)[C@@]12C[C@@H]1[C@@H](n1cnc3c(NC)nc(C#Cc4ccc(Cl)s4)cc31)[C@H](O)[C@@H]2O`: the result in test [1] and in [6] was inactive. The Activity in test [2] came to 437%; in test [7] it was 405%; in test [15], 334%; in [12], 318%. Besides, the pEC50 in test [2] is 6.62; in [7] it was 6.26; in test [8], 5.56; in test [12] it was 6.13. Besides, the inhibition in test [13] was 38%. The pIC50 was 5.30 in [3], 6.79 in test [5] and 5.37 in test [11]. Also, the Efficacy in [14] came to 116%. For the same compound, the Emax in test [9] is 1000%. Also, the inhibition entry in test [16] was “inactive”.
Take `CNc1nc(C#Cc2ccc(Cl)s2)nc2c1ncn2[C@H]1[C@H](O)[C@H](O)[C@]2(C(=O)OC)C[C@H]12`: the result in [1] and in [6] was inactive. Further, the Activity in [2] turned out to be 458%; in test [7] it was 540%; in test [15], 352%; in test [12], 375%. Further, the pEC50 in test [2] was 7.46; in test [7], 6.91; in [8], 6.09; in [12] it was 6.51. In test [13], this compound returned an inhibition of 36%. The results for the pIC50 in [3], in test [5] and in test [11] were 5.47, 6.90 and 6.03, respectively. Moreover, in test [14], the Efficacy came out at 11.6%. Moreover, in test [9], the Emax came to 1440%. On Adenosine receptor A3, the pKi is 8.27. Moreover, the inhibition result in [16] is “inactive”.
Take `CNC(=O)[C@@]12C[C@@H]1[C@@H](n1cnc3c(NC)nc(C#Cc4ccc(Br)s4)nc31)[C@H](O)[C@@H]2O`: the outcome in test [1], in [6] and in test [10] was inactive. In addition, the Activity in test [2] came out at 217%; in test [7], 369%; in [12] it was 285%. Also, the pEC50 in [2] was 8.04; in [6], < 5.00; in test [7], 6.06; in test [8] it was 5.96; in test [10], < 5.00; in test [12], 6.17. The pIC50 was 5.21 in test [3], < 5.00 in test [4], 6.64 in [5] and 5.49 in test [11]. The Emax in [9] amounted to 810%.
Turning to `CNC(=O)[C@@]12C[C@@H]1[C@@H](n1cnc3c(NC)nc(C#Cc4ccc(F)c(F)c4)nc31)[C@H](O)[C@@H]2O`, the outcome in [1], in test [6] and in test [10] was inactive. The values for the Activity in test [2], in [7] and in test [12] were 690%, 438% and 371%, respectively. Further, the pEC50 was 7.15 in test [2], < 5.00 in test [6], 6.89 in test [7] and < 5.00 in test [10]. In addition, the pIC50 is < 5.00 in test [4] and 7.04 in test [5].
